≈ marks a conversion by molar mass, not a printed value. Calls of active or inactive are those of the source. The rule behind the calls is not given here.
Assays:
Candida albicans [1] = experiment: Antifungal activity against Candida albicans isolate 17 grown in RPMI 1640 medium incubated for 24 hrs by microdilution method; type: functional; conditions: isolate 17, 24 h
Procedure, shortened: (§1)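 C. albicans standard strain SC5314 and clinical isolates g5 and 17# tested by broth microdilution in YNB or RPMI 1640 medium. Plates incubated at 35 °C for up to 72 h, with visual readings taken at 24 h. MIC taken as the lowest concentration preventing visible growth.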

Candida albicans [2] = experiment: Antifungal activity against Candida albicans SC5314 grown in RPMI 1640 medium incubated for 24 hrs by microdilution method; type: functional; conditions: SC5314, 24 h; procedure, shortened: as §1
Candida albicans [3] = experiment: Inhibition of Candida albicans AHAS catalytic subunit at 10 uM using pyruvate as substrate measured after 30 mins by colorimetric method relative to control
Procedure, shortened: (§2)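 Colorimetric assay in 50 mM potassium phosphate pH 7.0 with 50 mM pyruvate, 1 mM thiamine diphosphate, 10 mM MgCl2 and 10 μM FAD. Incubated 30 min at 37 °C for plant AHAS and 30 °C for fungal AHAS. Acetolactate formed was then quantified.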

Candida albicans [4] = experiment: Inhibition of Candida albicans AHAS catalytic subunit at 100 uM using pyruvate as substrate measured after 30 mins by colorimetric method relative to control; procedure, shortened: as §2
Candida albicans [5] = experiment: Antifungal activity against Candida albicans isolate g5 grown in RPMI 1640 medium incubated for 24 hrs by microdilution method; type: functional; conditions: isolate g5, 24 h; procedure, shortened: as §1
Candida albicans [6] = experiment: Antifungal activity against Candida albicans SC5314 grown in YNB medium incubated for 24 hrs by microdilution method; type: functional; conditions: SC5314, 24 h; procedure, shortened: as §1
Candida albicans [7] = experiment: Antifungal activity against Candida albicans isolate 17 grown in YNB medium incubated for 24 hrs by microdilution method; type: functional; conditions: isolate 17, 24 h; procedure, shortened: as §1
Candida albicans [8] = experiment: Antifungal activity against Candida albicans isolate g5 grown in YNB medium incubated for 24 hrs by microdilution method; type: functional; conditions: isolate g5, 24 h; procedure, shortened: as §1
Ceratobasidium cereale = experiment: Antifungal activity against Rhizoctonia cerealis assessed as reduction in growth at 50 mg/l by mycelium growth rate method relative to control; type: functional
Procedure, shortened: (§3)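 Mycelium growth rate method against S. sclerotiorum, P. capsici, P. piricola, R. cerealis, W. anthracnose and R. bakanae. Each compound tested at 50 mg/L, with chlorothalonil and PTB as controls. Relative inhibitory ratio (%) calculated from mycelial growth.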

Arabidopsis thaliana [9] = experiment: Inhibition of Arabidopsis thaliana AHAS catalytic subunit using pyruvate as substrate at 100 uM measured after 30 mins by colorimetric method relative to control; procedure, shortened: as §2
Arabidopsis thaliana [10] = experiment: Inhibition of Arabidopsis thaliana AHAS catalytic subunit using pyruvate as substrate at 10 uM measured after 30 mins by colorimetric method relative to control; procedure, shortened: as §2
[11] = system: Brassica rapa subsp. oleifera; experiment: Herbicidal activity against Brassica campestris L assessed as inhibition of rape root growth at 100 mg/l root growth incubated for 48 hrs relative to control; type: functional
Procedure, shortened: (§4)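 Rape seeds soaked in distilled water for 4 h, then placed on filter paper wetted with inhibitor solution, 15 seeds per 6-cm dish. Germinated in the dark at 28 °C for 48 h. Mean length of 10 roots per plate measured.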

[12] = system: Brassica rapa subsp. oleifera; experiment: Herbicidal activity against Brassica campestris L assessed as inhibition of rape root growth at 10 mg/l root growth incubated for 48 hrs relative to control; type: functional; procedure, shortened: as §4
Sclerotinia sclerotiorum = experiment: Antifungal activity against Sclerotinia sclerotiorum assessed as reduction in growth at 50 mg/l by mycelium growth rate method relative to control; type: functional; procedure, shortened: as §3
Phytophthora capsici = experiment: Antifungal activity against Phytophthora capsici assessed as reduction in growth at 50 mg/l by mycelium growth rate method relative to control; type: functional; procedure, shortened: as §3
[13] = system: Botryosphaeria berengeriana; experiment: Antifungal activity against Physalospora pyricola assessed as reduction in growth at 50 mg/l by mycelium growth rate method relative to control; type: functional; procedure, shortened: as §3
Colletotrichum = experiment: Antifungal activity against Colletotrichum (W. anthracnose) assessed as reduction in growth at 50 mg/l by mycelium growth rate method relative to control; type: functional; procedure, shortened: as §3
Fusarium fujikuroi = experiment: Antifungal activity against Gibberella fujikuroi assessed as reduction in growth at 50 mg/l by mycelium growth rate method relative to control; type: functional; procedure, shortened: as §3
Mythimna separata = experiment: Insecticidal activity against Mythimna separata assessed as larval mortality at 600 mg/l by leaf-dip method; type: functional
Tobacco mosaic virus [14] = experiment: Antiviral activity against Tobacco mosaic virus inoculated in Nicotiana tabacum leaves assessed as passivation by measuring local lesion numbers at 500 mg/l pre-incubated with virus for 30 mins followed by inoculation and measured up to 4 days; type: functional
Procedure, shortened: (§5)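 Passivation assay: TMV mixed with an equal volume of compound solution for 30 min, then rubbed onto the left half of N. tabacum L. leaves. The right half received virus mixed with solvent as control. Local lesions counted 3–4 days after inoculation. Compounds tested at 500 or 100 mg/L.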

Tobacco mosaic virus [15] = experiment: Antiviral activity against Tobacco mosaic virus inoculated in Nicotiana tabacum leaves assessed as passivation by measuring local lesion numbers at 100 mg/l pre-incubated with virus for 30 mins followed by inoculation and measured up to 4 days; type: functional; procedure, shortened: as §5
[16] = system: Severe acute respiratory syndrome-related coronavirus; experiment: Inhibition of SARS coronavirus M protease using AVLQSGFRKK as substrate at 20 uM by FRET assay relative to control
Procedure, shortened: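 Purified SARS-CoV Mpro assayed by FRET. Protein, compound and substrate were preheated at 37 °C and oscillated. Fluorescence (ex 320/em 405 nm) was read every 5 s for 200 reads.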

| Structure (SMILES) | MIC (Candida albicans [1]) | MIC (Candida albicans [2]) | inhibition (Candida albicans [3]) | inhibition (Candida albicans [4]) | MIC (Candida albicans [5]) | MIC (Candida albicans [6]) | MIC (Candida albicans [7]) | MIC (Candida albicans [8]) | inhibition at 50 µg/mL (Ceratobasidium cereale) | inhibition (Arabidopsis thaliana [9]) | inhibition (Arabidopsis thaliana [10]) | inhibition (INH) [11] | inhibition (INH) [12] | inhibition at 50 µg/mL (Sclerotinia sclerotiorum) | inhibition at 50 µg/mL (Phytophthora capsici) | inhibition at 50 µg/mL [13] | inhibition at 50 µg/mL (Colletotrichum) | inhibition at 50 µg/mL (Fusarium fujikuroi) | inhibition at 500 µg/mL (Tobacco mosaic virus [14]) | inhibition [16] | further results |
| --- | --- | --- | --- | --- | --- | --- | --- | --- | --- | --- | --- | --- | --- | --- | --- | --- | --- | --- | --- | --- | --- |
| CCOc1ccccc1OS(=O)(=O)NC(=O)Nc1nc(OC)cc(OC)n1 [ETHOXYSULFURON] | 50 µg/mL (≈ 126 µM) | 25 µg/mL (≈ 62.8 µM) | 96.8% | 98.7% | 25 µg/mL (≈ 62.8 µM) | 0.39 µg/mL (≈ 0.979 µM) | 0.39 µg/mL (≈ 0.979 µM) | 0.39 µg/mL (≈ 0.979 µM) | – | – | – | – | – | – | – | – | – | – | – | – | – |
| COc1nc(OC)nc(Sc2cccc(Br)c2C#N)n1 | > 100 µg/mL | > 100 µg/mL | 34.8% | 71.1% | > 100 µg/mL | 12.5 µg/mL (≈ 35.4 µM) | 6.25 µg/mL (≈ 17.7 µM) | 12.5 µg/mL (≈ 35.4 µM) | 31% | 74.7% | 40.3% | 14.3% | 0% | 13.9% | 25% | 73.4% | 47.6% | 21.2% | 0% | 96.3% | mortality at 600 µg/mL (Mythimna separata): 75%; inhibition (Tobacco mosaic virus [15]): inactive |
| COc1nc(OC)nc(Sc2ccc(C(=O)O)c(C(F)(F)F)c2)n1 | > 100 µg/mL | > 100 µg/mL | 8.6% | 21.2% | > 100 µg/mL | > 100 µg/mL | > 100 µg/mL | > 100 µg/mL | 38.1% | 75.5% | 21.8% | 16.5% | 4% | 75% | 8.3% | 43.8% | 16.7% | 36.4% | 42.3% | 22.2% | mortality at 600 µg/mL (Mythimna separata): 80%; inhibition at 100 µg/mL (Tobacco mosaic virus [15]): 6.2% |
| COc1cc(OC)nc(Sc2ccc(C(=O)O)cc2C(=O)O)n1 | > 100 µg/mL | > 100 µg/mL | 8% | 24% | > 100 µg/mL | > 100 µg/mL | > 100 µg/mL | > 100 µg/mL | – | 20% | 5% | 0% | 0% | – | – | – | – | – | – | 0% | – |
| NC(=O)c1ncn([C@@H]2O[C@H](CO)[C@@H](O)[C@H]2O)n1 [RIBAVIRIN] | – | – | – | – | – | – | – | – | – | – | – | – | – | – | – | – | – | – | 37.6% | – | inhibition at 100 µg/mL (Tobacco mosaic virus [15]): 11.9% |
| COc1cc(OC)nc(Sc2cc(C(F)(F)F)ccc2C(=O)O)n1 | > 100 µg/mL | > 100 µg/mL | 0% | 31.2% | > 100 µg/mL | > 100 µg/mL | > 100 µg/mL | > 100 µg/mL | – | 85.5% | 51.8% | 50% | 24.6% | – | – | – | – | – | – | 0% | – |
| CNCC(=O)N[C@@H](CO)C(=O)N[C@H]1[C@H](O)[C@@H](O)[C@H](n2ccc(N)nc2=O)O[C@@H]1C(N)=O [NINGNANMYCIN] | – | – | – | – | – | – | – | – | – | – | – | – | – | – | – | – | – | – | 56.4% | – | inhibition at 100 µg/mL (Tobacco mosaic virus [15]): 27.8% |
| COc1nc(OC)nc(Sc2ccc(C(F)(F)F)cc2C#N)n1 | > 100 µg/mL | > 100 µg/mL | 0% | 12% | > 100 µg/mL | > 100 µg/mL | > 100 µg/mL | > 100 µg/mL | – | 15% | 11.5% | 8.5% | 0% | – | – | – | – | – | – | 0% | – |
| COc1nc(OC)nc(Sc2ccc(C(=O)O)cc2C(=O)O)n1 | > 100 µg/mL | > 100 µg/mL | 15.6% | 58.7% | > 100 µg/mL | > 100 µg/mL | > 100 µg/mL | > 100 µg/mL | – | 81.7% | 73.3% | 20.3% | 8% | – | – | – | – | – | – | 0% | – |
| COc1cc(OC)nc(Sc2ccc(C(=O)O)c(C(F)(F)F)c2)n1 | > 100 µg/mL | > 100 µg/mL | 2.1% | 20.6% | > 100 µg/mL | > 100 µg/mL | > 100 µg/mL | > 100 µg/mL | 73.8% | 77.4% | 37.7% | 45.2% | 0% | 75% | 8.3% | 35.9% | 14.3% | 30.3% | 0% | 21.7% | inhibition (Tobacco mosaic virus [15]): inactive |
| COc1cc(OC)nc(Sc2ccc(C(F)(F)F)cc2C#N)n1 | > 100 µg/mL | > 100 µg/mL | 3.6% | 25% | > 100 µg/mL | > 100 µg/mL | > 100 µg/mL | > 100 µg/mL | – | 72.3% | 28.2% | 25.8% | 0% | – | – | – | – | – | – | 0% | – |
| COc1nc(OC)nc(Sc2cc(Cl)ccc2C#N)n1 | > 100 µg/mL | > 100 µg/mL | 0% | 26.3% | > 100 µg/mL | > 100 µg/mL | > 100 µg/mL | > 100 µg/mL | 40.5% | 100% | 43.6% | 40% | 34.4% | 13.9% | 41.7% | 37.5% | 19% | 30.3% | 0% | – | mortality at 600 µg/mL (Mythimna separata): 25%; inhibition (Tobacco mosaic virus [15]): inactive |
| COc1cc(OC)nc(Sc2ccc(C#N)c(C(F)(F)F)c2)n1 | > 100 µg/mL | > 100 µg/mL | 18.6% | 51.4% | > 100 µg/mL | > 100 µg/mL | > 100 µg/mL | > 100 µg/mL | – | 86.2% | 51.2% | 33.5% | 4.7% | – | – | – | – | – | – | 85% | – |
| COc1nc(OC)nc(Oc2cccc(Br)c2)n1 | > 100 µg/mL | > 100 µg/mL | 10.6% | 18.3% | > 100 µg/mL | > 100 µg/mL | > 100 µg/mL | > 100 µg/mL | 52.4% | 60% | 6.6% | 87.4% | 32.5% | 61.1% | 8.3% | 40.6% | 16.7% | 0% | 19.5% | 0% | inhibition (Tobacco mosaic virus [15]): inactive |
| COc1nc(OC)nc(Sc2ccc(C#N)cc2C(F)(F)F)n1 | > 100 µg/mL | > 100 µg/mL | 10.5% | 22% | > 100 µg/mL | > 100 µg/mL | > 100 µg/mL | > 100 µg/mL | – | 10% | 0% | 5% | 0% | – | – | – | – | – | – | 18% | – |

Reference: ChEMBL document CHEMBL4390648, “Chemical synthesis, crystal structure, versatile evaluation of their biological activities and molecular simulations of novel pyrithiobac derivatives” (Eur J Med Chem, 2019)
